Results as given in ChEMBL document CHEMBL4043061, “Potent, Selective, Allosteric Inhibition of Human Plasmin by Sulfated Non-Saccharide Glycosaminoglycan Mimetics” (J Med Chem, 2017).
Active and inactive are the calls of the source. The rule behind the calls is not given here.

Tests used:
[1] = molecular target: Plasminogen (Homo sapiens) (UniProt P00747); test: Allosteric inhibition of full length human plasmin by using chromogenic substrate spectrozyme PL preincubated for 5 mins followed by substrate addition by spectrophotometric method
Procedure, shortened: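 Inhibitor added from 0–20 mM aqueous stocks, or vehicle. After 5 min, Spectrozyme PL added (1 mM stock). Residual activity taken from initial rate of A405 rise. Logistic fit gives IC50, efficacy and Hill slope.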

[2] = molecular target: Plasminogen (Homo sapiens) (UniProt P00747); test: Binding affinity to human plasmin assessed as loss of intrinsic tryptophan fluorescence at 250 uM by spectrofluorometric method
[3] = molecular target: Plasminogen (Homo sapiens) (UniProt P00747); settings: 200 uM
[4] = molecular target: Prothrombin (Homo sapiens) (UniProt P00734); test: Inhibition of human thrombin by using chromogenic substrate spectrozyme TH preincubated for 5 mins followed by substrate addition by spectrophotometric method
Procedure, shortened: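 Thrombin at 6 nM final, 25 °C, in 20 mM Tris-HCl pH 7.4 with 100 mM NaCl, 2.5 mM CaCl2, 0.1% PEG8000, 0.02% Tween80. Inhibitor (0–20 mM stock) or vehicle preincubated 5 min with enzyme. Spectrozyme TH added (1.0 mM stock). Residual activity read as initial rate of A405 increase and fitted to a sigmoidal dose–response curve.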

[5] = species on record: Homo sapiens; test: Inhibition of human chymotrypsin using chromogenic substrate spectrozyme Cty preincubated for 5 mins followed by substrate addition by spectrophotometric method
Procedure, shortened: (§1)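 Tris-HCl pH 7.4 buffer (100 mM NaCl, 2.5 mM CaCl2, 0.1% PEG8000, 0.02% Tween80) at 37 °C; factor IXa buffer also held 33% ethylene glycol. Final enzyme: factor Xa 1.09 nM, XIa 0.75 nM, XIIa 10 nM, IXa 250 nM, trypsin 0.145 µg/mL, chymotrypsin […]. Inhibitor from 0–20 mM stock, 5 min preincubation, then substrate. Initial A405 rate, sigmoidal dose–response fit.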

[6] = molecular target: Coagulation factor XI (Homo sapiens) (UniProt P03951); test: Inhibition of human F11a by using chromogenic substrate S-2366 preincubated for 5 mins followed by substrate addition by spectrophotometric method; procedure, shortened: as §1
[7] = molecular target: Coagulation factor X (Homo sapiens) (UniProt P00742); test: Inhibition of human F10a by using chromogenic substrate spectrozyme F10a preincubated for 5 mins followed by substrate addition by spectrophotometric method; procedure, shortened: as §1
Coagulation factor X (Homo sapiens), sequence (P00742 41-179 limits assumed): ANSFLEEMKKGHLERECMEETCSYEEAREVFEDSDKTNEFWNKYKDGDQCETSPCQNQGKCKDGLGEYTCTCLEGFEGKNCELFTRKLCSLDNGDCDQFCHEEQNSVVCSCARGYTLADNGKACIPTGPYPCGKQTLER
Coagulation factor X (Homo sapiens), sequence (P00742 235-488 limits assumed): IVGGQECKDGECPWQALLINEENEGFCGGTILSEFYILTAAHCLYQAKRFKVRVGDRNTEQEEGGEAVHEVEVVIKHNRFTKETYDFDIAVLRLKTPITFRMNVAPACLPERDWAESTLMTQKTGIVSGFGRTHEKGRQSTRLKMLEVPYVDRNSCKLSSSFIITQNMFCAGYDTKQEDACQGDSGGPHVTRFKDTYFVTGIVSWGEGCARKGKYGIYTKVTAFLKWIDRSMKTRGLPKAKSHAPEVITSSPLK

Plasminogen (Homo sapiens), sequence (P00747 97-580 limits assumed): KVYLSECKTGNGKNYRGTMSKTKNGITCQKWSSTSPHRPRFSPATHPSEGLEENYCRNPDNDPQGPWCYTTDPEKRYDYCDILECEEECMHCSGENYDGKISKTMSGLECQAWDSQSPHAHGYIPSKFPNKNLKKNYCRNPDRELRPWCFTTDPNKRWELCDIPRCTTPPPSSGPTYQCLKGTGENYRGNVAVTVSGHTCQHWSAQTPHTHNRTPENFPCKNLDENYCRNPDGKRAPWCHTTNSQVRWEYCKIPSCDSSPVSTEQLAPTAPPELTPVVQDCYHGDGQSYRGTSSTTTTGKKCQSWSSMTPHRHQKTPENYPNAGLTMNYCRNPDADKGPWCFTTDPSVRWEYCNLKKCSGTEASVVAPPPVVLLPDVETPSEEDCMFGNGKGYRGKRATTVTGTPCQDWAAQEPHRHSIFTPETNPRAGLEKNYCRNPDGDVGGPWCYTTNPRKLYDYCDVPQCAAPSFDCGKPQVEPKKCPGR
Plasminogen (Homo sapiens), sequence (P00747 581-810 limits assumed): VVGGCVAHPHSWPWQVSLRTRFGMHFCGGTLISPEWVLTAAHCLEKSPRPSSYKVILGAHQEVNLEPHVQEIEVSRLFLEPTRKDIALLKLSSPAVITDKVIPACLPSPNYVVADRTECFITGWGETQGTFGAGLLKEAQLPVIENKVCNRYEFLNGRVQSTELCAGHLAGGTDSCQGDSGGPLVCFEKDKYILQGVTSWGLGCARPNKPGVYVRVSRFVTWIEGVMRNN
Coagulation factor XI (Homo sapiens), sequence (P03951 19-387 limits assumed): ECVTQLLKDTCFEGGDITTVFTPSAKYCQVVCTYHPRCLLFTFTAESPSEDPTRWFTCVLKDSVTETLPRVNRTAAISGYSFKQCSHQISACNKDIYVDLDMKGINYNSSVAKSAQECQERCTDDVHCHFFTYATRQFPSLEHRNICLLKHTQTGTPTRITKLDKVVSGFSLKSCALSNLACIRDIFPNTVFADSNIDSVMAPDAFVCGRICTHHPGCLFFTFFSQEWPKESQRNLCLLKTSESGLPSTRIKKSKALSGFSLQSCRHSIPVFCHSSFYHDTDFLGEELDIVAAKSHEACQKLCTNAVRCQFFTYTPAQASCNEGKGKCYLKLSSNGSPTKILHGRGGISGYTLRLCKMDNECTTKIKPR
Coagulation factor XI (Homo sapiens), sequence (P03951 388-625 limits assumed): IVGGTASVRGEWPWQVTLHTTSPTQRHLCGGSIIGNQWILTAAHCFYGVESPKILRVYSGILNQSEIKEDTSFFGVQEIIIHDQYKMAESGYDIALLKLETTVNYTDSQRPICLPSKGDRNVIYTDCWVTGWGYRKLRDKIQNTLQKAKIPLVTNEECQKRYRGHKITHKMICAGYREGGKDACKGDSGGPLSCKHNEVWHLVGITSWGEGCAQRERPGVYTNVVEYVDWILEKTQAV

Structure (SMILES)	Efficacy [1]	also measured
Cc1cc(COc2cc(OS(=O)(=O)O)cc3oc(-c4ccc(OS(=O)(=O)O)c(OS(=O)(=O)O)c4)c(OS(=O)(=O)O)c(=O)c23)c(C)cc1COc1cc(OS(=O)(=O)O)cc2oc(-c3ccc(OS(=O)(=O)O)c(OS(=O)(=O)O)c3)c(OS(=O)(=O)O)c(=O)c12	104%	Activity [2]: 90%
O=c1c(OS(=O)(=O)O)c(-c2ccc(OS(=O)(=O)O)c(OS(=O)(=O)O)c2)oc2cc(OS(=O)(=O)O)cc(OCc3ccc(COc4cc(OS(=O)(=O)O)cc5oc(-c6ccc(OS(=O)(=O)O)c(OS(=O)(=O)O)c6)c(OS(=O)(=O)O)c(=O)c45)cc3)c12	93 to 98%	inhibition [3]: Active; Efficacy [4]: 77%; Efficacy [5]: 92%; Efficacy [6]: 93%
O=c1cc(-c2ccc(OS(=O)(=O)O)cc2)oc2cc(OS(=O)(=O)O)cc(OCc3ccc(COc4cc(OS(=O)(=O)O)cc5oc(-c6ccc(OS(=O)(=O)O)cc6)cc(=O)c45)cc3)c12	89%	
O=c1cc(-c2ccc(OS(=O)(=O)O)cc2)oc2cc(OS(=O)(=O)O)cc(OCc3cccc(COc4cc(OS(=O)(=O)O)cc5oc(-c6ccc(OS(=O)(=O)O)cc6)cc(=O)c45)c3)c12	86%	
O=c1cc(-c2ccc(OS(=O)(=O)O)cc2)oc2cc(OS(=O)(=O)O)cc(OCc3ccc(-c4ccc(COc5cc(OS(=O)(=O)O)cc6oc(-c7ccc(OS(=O)(=O)O)cc7)cc(=O)c56)cc4)cc3)c12	79%	
Cc1cc(COc2cc(OS(=O)(=O)O)cc3oc(-c4ccc(OS(=O)(=O)O)cc4)cc(=O)c23)c(C)cc1COc1cc(OS(=O)(=O)O)cc2oc(-c3ccc(OS(=O)(=O)O)cc3)cc(=O)c12	94%	Activity [2]: 108%
O=c1cc(-c2ccc(OS(=O)(=O)O)cc2)oc2cc(OS(=O)(=O)O)cc(OCCOc3cc(OS(=O)(=O)O)cc4oc(-c5ccc(OS(=O)(=O)O)cc5)cc(=O)c34)c12	79%	
O=c1c(OS(=O)(=O)O)c(-c2ccc(OS(=O)(=O)O)c(OS(=O)(=O)O)c2)oc2cc(OS(=O)(=O)O)cc(OCCCCOc3cc(OS(=O)(=O)O)cc4oc(-c5ccc(OS(=O)(=O)O)c(OS(=O)(=O)O)c5)c(OS(=O)(=O)O)c(=O)c34)c12	72%	
O=c1c(OS(=O)(=O)O)c(-c2ccc(OS(=O)(=O)O)c(OS(=O)(=O)O)c2)oc2cc(OS(=O)(=O)O)cc(OCc3cccc(COc4cc(OS(=O)(=O)O)cc5oc(-c6ccc(OS(=O)(=O)O)c(OS(=O)(=O)O)c6)c(OS(=O)(=O)O)c(=O)c45)c3)c12	107%	
O=c1c(OS(=O)(=O)O)c(-c2ccc(OS(=O)(=O)O)c(OS(=O)(=O)O)c2)oc2cc(OS(=O)(=O)O)cc(OCc3cccc(COc4cc(OS(=O)(=O)O)cc5oc(-c6ccc(OS(=O)(=O)O)c(OS(=O)(=O)O)c6)c(OS(=O)(=O)O)c(=O)c45)n3)c12	90%	
O=c1cc(-c2ccc(OS(=O)(=O)O)cc2)oc2cc(OS(=O)(=O)O)cc(OCCCCOc3cc(OS(=O)(=O)O)cc4oc(-c5ccc(OS(=O)(=O)O)cc5)cc(=O)c34)c12	90%	
O=c1c(OS(=O)(=O)O)c(-c2ccc(OS(=O)(=O)O)c(OS(=O)(=O)O)c2)oc2cc(OS(=O)(=O)O)cc(OCc3ccc(-c4ccc(COc5cc(OS(=O)(=O)O)cc6oc(-c7ccc(OS(=O)(=O)O)c(OS(=O)(=O)O)c7)c(OS(=O)(=O)O)c(=O)c56)cc4)cc3)c12	80%	
O=c1cc(-c2ccc(OS(=O)(=O)O)cc2)oc2cc(OS(=O)(=O)O)cc(OCc3cccc(COc4cc(OS(=O)(=O)O)cc5oc(-c6ccc(OS(=O)(=O)O)cc6)cc(=O)c45)n3)c12	63%	
O=c1c(O)c(-c2ccc(O)c(O)c2)oc2cc(O)cc(OCc3ccc(COc4cc(O)cc5oc(-c6ccc(O)c(O)c6)c(O)c(=O)c45)cc3)c12	111%	Efficacy [7]: 104%; Efficacy [4]: 91%; Efficacy [6]: 109%
O=c1cc(-c2ccc(OS(=O)(=O)O)cc2)oc2cc(OS(=O)(=O)O)cc(OC/C=C/COc3cc(OS(=O)(=O)O)cc4oc(-c5ccc(OS(=O)(=O)O)cc5)cc(=O)c34)c12	90%	Activity [2]: 101%
O=c1cc(-c2ccc(OS(=O)(=O)O)cc2)oc2cc(OS(=O)(=O)O)cc(OCc3ccc(COc4cc(OS(=O)(=O)O)cc5oc(-c6ccc(OS(=O)(=O)O)c(OS(=O)(=O)O)c6)c(OS(=O)(=O)O)c(=O)c45)cc3)c12	109%	
